# Screening results (PubChem BioAssay)
# Most compounds without a hit are left out; they make up all but 1.2% or so of the library.
# CaV13 FRET inh: Disruptors of the CACNA1D IQ motif to Ca2+-dependent inactivation inhibitor domain association, primary screening, Förster resonance energy transfer in intact living …; HEK cells, CFP/YFP FRET ICDI-IQ, plate reader, 10 min; percent FRET-ratio fall versus neutral wells; inhibition, % at 12.3 µM; 340,000 tested, 0.098% active;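 active = mean replicate inhibition of at least 30% and at least 1% of replicates passing that level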
# FN deposition inh: fibronectin deposition inhibition. AH1F fibroblasts, Alexa488-fibronectin deposition fluorescence, overnight. inhibition, % at 12.6 µM. 350,000 tested, 0.086% active;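 active = mean inhibition across replicates of 30% or more, regardless of how many single replicates reach that level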
#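 Material: AH1F fibroblasts assembling fluorescent fibronectin matrix; amount: 10000 AH1F cells/well; medium: DMEM, 2% serum; reagent: Alexa488-fibronectin, 24 nM final in well; dosing: single compound dose, delivered by pin transfer; incubation: 1 h adhesion, overnight exposure; detection: fluorescence after three HBSS washes, excitation 485 nm, emission 525 nm; measure: fibronectin deposition inhibition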
# Efflux pump inh: blocks antifungal efflux pumps in multiplex yeast assay | S. cerevisiae Candida pump triplex, Nile Red efflux | inhibition, % at 10 µM | 330,000 tested, 0.44% active;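 active = plate passing quality check with inhibition over a set limit, or well fluorescence over plate mean plus 4 SD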;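 also: Nile Red retained in pooled yeast measured as flow cytometry median fluorescence; higher means more Nile Red kept so more efflux inhibition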
# SR-BI DiI inh: inhibitors of mouse SR-BI mediated HDL lipid uptake | ldlA[mSR-BI] CHO cells, DiI-HDL uptake fluorescence, 3 h | inhibition, % at 12.5 µM | Q61009 | 320,000 tested, 0.96% active;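 active = mean replicate inhibition of at least 70% and a set share of replicates each scoring 70 or more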
# Target sequence (Q61009 whole entry, looked up): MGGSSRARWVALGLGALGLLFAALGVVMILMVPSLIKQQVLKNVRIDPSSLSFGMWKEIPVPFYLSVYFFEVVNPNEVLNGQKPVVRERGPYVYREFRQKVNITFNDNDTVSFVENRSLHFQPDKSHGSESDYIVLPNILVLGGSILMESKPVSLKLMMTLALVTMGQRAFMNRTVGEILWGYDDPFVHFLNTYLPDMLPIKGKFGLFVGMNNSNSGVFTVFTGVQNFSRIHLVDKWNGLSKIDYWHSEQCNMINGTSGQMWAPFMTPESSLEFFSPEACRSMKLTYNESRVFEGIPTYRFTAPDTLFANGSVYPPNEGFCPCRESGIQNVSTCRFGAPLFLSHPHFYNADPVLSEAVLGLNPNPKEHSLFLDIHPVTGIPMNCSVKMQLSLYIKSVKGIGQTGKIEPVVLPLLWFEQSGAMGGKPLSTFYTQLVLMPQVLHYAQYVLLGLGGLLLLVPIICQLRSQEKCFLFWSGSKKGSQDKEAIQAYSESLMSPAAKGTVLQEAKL
# SR-BI DiI-HDL act: enhances SR-BI lipid uptake from DiI-HDL; 320,000 tested, 0.096% active; CHO ldlA[mSR-BI] cells, DiI-HDL uptake fluorescence, 3 h; 100 = double the neutral-control signal; activation, % at 12.5 µM; AID 504775;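 active = mean replicate activation of at least 60% and every replicate at or above 60%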
#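 Material – SR-BI-overexpressing, LDLR-lacking CHO cells · Medium – BSA-supplemented, HEPES-buffered Ham's F12, pH 7.4 · Doses – single concentration · Times – compound with DiI-HDL co-incubation, 3 h at 37 °C · Measured by – bottom-read fluorescence, 550/595 nm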
# A number is an active result; – = inactive; ? = inconclusive; · = no result given; + = active, no number; ! = not active in a repeat.
SMILES,CaV13 FRET inh,FN deposition inh,Efflux pump inh,SR-BI DiI inh,SR-BI DiI-HDL act
CN(c1ccc(C(=O)N2CCCCCC2)cc1)S(=O)(=O)c1ccc(Cl)cc1,–,–,–,71,–
Cc1cc(C)c2sc(NNC(=O)c3ccc(S(=O)(=O)N4CCc5ccccc5C4)cc3)nc2c1,–,–,–,146,–
Cc1nn(-c2ccccc2)c2sc(C(=O)NC3CCCCC3)cc12,–,·,–,–,–
O=C(N/N=C/c1ccccn1)c1cccc([N+](=O)[O-])c1,–,–,–,–,–
CCCNC(=O)N1C[C@H](O)COC[C@H]2O[C@@H](CC(=O)N3CCN(C)CC3)CC[C@@H]21,·,–,·,·,·
COc1ccc(C2OCC(C)(C)CO2)cc1OC,–,–,·,–,77
CCN(CC)C(=O)C1CCCN(c2ccccc2[N+](=O)[O-])C1 (configuration not stated),–,·,–,79,–
CC(=O)N(C[C@@H]1[C@@H](c2ccc(C3=CCCC3)cc2)[C@@H](CO)N1CC1CC1)C(C)C,·,–,·,·,·
Cc1ccc(C(=O)OCC(=O)Nc2c(C)nn(-c3ccccc3)c2C)c(O)c1,51,–,·,·,·
CCCC#Cc1ccc2c(c1)O[C@@H](CN(C)S(=O)(=O)c1cccc(OC)c1)[C@@H](C)CN([C@H](C)CO)S2(=O)=O,·,–,·,·,·
C=CCN(c1ccccc1)S(=O)(=O)c1cccc(C(=O)O)c1,·,·,–,–,–
COc1ccccc1NC(=O)N[C@H]1C=C[C@H](CC(=O)NCc2ccc(Cl)c(Cl)c2)O[C@@H]1CO,·,–,·,·,·
O=C(O)C[C@H]1C=C[C@H](NC(=O)c2ccccc2F)[C@H](CO)O1,·,–,·,·,·
COc1ccc(Oc2ccccc2/C=C/C(=O)O)cc1,–,–,–,–,536
COc1ccccc1C(=O)NNC(=O)c1ccc(C)cc1,–,–,–,–,–
COc1cccc2sc(Nc3nc(-c4ccncc4)cs3)nc12,–,–,–,80,–
COc1cc(C(=O)N=c2sc3c(C)ccc(OC)c3n2C)cc(OC)c1OC,–,–,–,78.0,–
CC(C)(C)[C@H]1CCC(=O)N([C@H](CSc2ccccc2)Cc2ccccc2)CC1,34,–,–,–,–
CC(=O)NNc1cc(N2CCOCC2)nc(N2CCOCC2)n1,+,–,–,–,–
C[C@@H]1CN(C)C(=O)c2cc(NS(C)(=O)=O)ccc2O[C@@H]1CN(C)C,·,–,·,·,·
CCOc1cc(/C=N/NC(=O)c2ccc(-c3csc(Nc4ccc(C)cc4)n3)cc2)ccc1OCC(=O)O,–,–,·,?,–
COc1ccc2nc3c(cc2c1)c(NC(=O)c1cccs1)nn3CC(C)C,56,·,–,–,–
COc1cc(NC(=O)c2ccc(Br)o2)ccc1NC(=O)C(C)C,–,·,–,71.0,–
CN(C)CCCNC(=O)C[C@@H]1CC[C@H]2[C@@H](COC[C@@H](O)CN2Cc2ccc(Cl)c(Cl)c2)O1,·,–,·,·,·
COc1ccc(O)c(/C=N/NC(=O)c2c(C)nnn2-c2nonc2N)c1,–,–,–,101,–
SMILES,CaV13 FRET inh,FN deposition inh,Efflux pump inh,SR-BI DiI inh,SR-BI DiI-HDL act
Cc1ccc(C2=NS(=O)(=O)N(C)C(C(=O)NC3CCCCC3)=C2)cc1,–,–,–,–,–
O=C(Nc1ccc(N2CCOCC2)cc1)c1cccc(S(=O)(=O)N2CCCCC2)c1,·,·,·,80.5,–
CC(=NCc1ccco1)c1c(C)[nH]n(-c2nc3ccccc3s2)c1=O,·,·,–,–,–
CCCOc1ccc(NC(=O)C2CC(=O)N/C(=N/N=C(C)/C=C/c3ccc(N(C)C)cc3)S2)cc1 (configuration not stated),–,·,–,82,–
O=C(NCCc1ccccc1)c1c(O)c2cccc3c2n(c1=O)CC3,·,·,–,–,–
CC(C)NC(=O)Nc1ccc2c(c1)CC(=O)N(C)C[C@H](C)[C@@H](CN(C)C(=O)OC(C)(C)C)O2,·,–,·,·,·
O=C(N/N=C/c1ccc(-c2cccc([N+](=O)[O-])c2)o1)c1ccc([N+](=O)[O-])cc1,–,–,–,82,–
CC(C)OC(=O)Nc1ccc2c(c1)N(C(=O)CCN1CCOCC1)c1ccccc1CC2,–,–,–,–,63
O=C(Nc1ccc2ncccc2c1)c1ccccc1Br,·,·,–,–,213.7
O=[N+]([O-])c1ccccc1/C=C/C=N/Nc1nc(N2CCCCC2)nc(N2CCCCC2)n1,–,–,–,79,–
Cc1cc(/C=N/NC(=O)c2cccc([N+](=O)[O-])c2)c(C)n1-c1ccccc1,–,–,–,80,–
Cc1cccc(N2CCN(C(=O)C3CCN(c4ncnc5c4nc4n5CCCCC4)CC3)CC2)c1C,–,–,–,74,–
Cc1cccc(NC(=O)CN2CCc3cc4c(cc3C2)OCCCO4)c1,–,–,–,–,222.1
O=C(CNc1ccccc1)N/N=C/c1cc([N+](=O)[O-])ccc1N1CCCC1,·,·,–,73,–
CCOC(=O)N/N=C\c1ccc(-c2cc(Cl)ccc2Cl)o1,–,–,–,–,–
CC(C)c1cc(-c2cc(-c3ccccc3)on2)nc(NC2CCCC2)n1,–,–,–,75,–
COc1ccc(S(=O)(=O)N2CCCCC2c2cc(C(=O)Nc3ccc4c(c3)OCO4)no2)cc1 (configuration not stated),–,35.2,·,·,·
Cn1nc(C(=O)Nc2ccc(Br)cc2)cc1C(=O)Nc1ccc(Br)cc1,–,–,–,–,–
C=CCN1C(=O)/C(=C2/Sc3ccccc3N2CC)SC1=S,–,–,–,–,–
CC(C)NC(=O)N(C)C[C@@H]1Oc2ccc(NS(C)(=O)=O)cc2CC(=O)N(C)C[C@H]1C,·,–,·,·,·
CCOC(=O)c1cc(NC(=O)N(CC)C2CCCCC2)c(C)nc1C,–,·,–,77,–
COc1cc(NC(=O)c2ccco2)ccc1NC(=O)c1ccccc1Cl,·,·,–,–,–
C=COCCNC(=O)Nc1ccc(Cl)cc1Cl,·,·,–,72,–
COc1cccc(NC(=O)c2ccc3c(c2)CCN3S(C)(=O)=O)c1,–,–,–,71,–
CO[C@@H]1CN(C)C(=O)c2ccc(NC(C)=O)cc2OC[C@H](C)N(C(=O)CN(C)C)C[C@H]1C,·,–,·,·,·
COc1ccccc1Nc1ncc(C(=O)Nc2ccc(OC)c(OC)c2)c2ccccc12,–,·,–,83,–
C=CCN(c1ccccc1)S(=O)(=O)c1cccc(C(=O)NNC(=O)c2ccccc2O)c1,–,–,–,87.5,–
O=C(C[C@@H]1CC[C@H](NC(=O)Cc2ccccn2)[C@H](CO)O1)NCCCN1CCOCC1,·,–,·,·,·
COc1ccc(NC(=O)c2ccc(CNc3c(NC4CCCCC4)c(=O)c3=O)cc2)cc1OC,–,–,–,78.3!,–
